Measured values reported in the RNAGym collection of RNA variant scans (doi:10.1002/anie.201605470).

B1: Osa-1-4 twister ribozyme (parent)
chain: CCGCCUAACACUGCCAAUGCCGGUCCCAAGCCCGGAUAAAAGUGGAGGGGGCGG

Variants of: B1
Experiment: self-cleavage, relative activity (ratio to wild type); higher = more cleavage; co-transcriptional
Summary of the method: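 A DNA template for a 54-nucleotide Oryza sativa twister ribozyme was synthesised with 97 % wild-type base and 1 % of each other base at the 48 positions downstream of the cleavage site. It was transcribed in vitro for 2 h at 37 °C, allowing co-transcriptional self-cleavage, then reverse-transcribed with a template-switching oligonucleotide, PCR-amplified and deep-sequenced. Cleavage status was scored from reads with or without upstream sequence. Relative activity is fraction cleaved normalised to wild type.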

Row | Variant | self-cleavage
1 | C31G G48U | 0.02
2 | C31U G13A | 0.89
3 | C31U G13C | 0.02
4 | C31U G13U | 0.05
5 | C31A G30C | 0.03
6 | C31A G30A | 0.02
7 | C31A G30U | 0.01
8 | C32G C33A | 0.07
9 | C32G C33U | 0.07
10 | C32G C33G | 0.05
11 | C31G G53C | 0.04
12 | C31G G53A | 0.08
13 | C31G G53U | 0.07
14 | C31G G34C | 0.1
15 | C31G G34U | 0.08
16 | C31G G34A | 0.11
17 | C32A G48C | 0.04
18 | C32A G48A | 0.03
19 | C32A G48U | 0.03
20 | C32A U24G | 0.02
21 | C32A U24A | 0.06
22 | C32A U24C | 0.04
23 | C32G G34U | 0.08
24 | C32G G34A | 0.09

Row | Variant | self-cleavage
25 | C32G G34C | 0.06
26 | C31U G45A | 0.04
27 | C31U G45C | 0.04
28 | C31U G45U | 0.04
29 | C32A C33A | 0.07
30 | C32A C33G | 0.03
31 | C32A C33U | 0.05
32 | C32A G13U | 0.01
33 | C32A G13C | 0.01
34 | C32A G13A | 0.01
35 | C31U G22A | 0.52
36 | C31U G22C | 0.07
37 | C31U G22U | 0.3
38 | C32A G45C | 0.02
39 | C32A G45U | 0.03
40 | C32A G45A | 0.04
41 | C31U G54A | 0.32
42 | C31U G54C | 0.27
43 | C31U G54U | 0.5
44 | C32G C9A | 0.03
45 | C32G C9G | 0.11
46 | C32G C9U | 0.04
47 | C31U G50A | 0.64
48 | C31U G50C | 0.26

Row | Variant | self-cleavage
49 | C31U G50U | 0.6
50 | C31U G34C | 0.24
51 | C31U G34A | 0.42
52 | C31U G34U | 0.56
53 | C31U G49C | 0.05
54 | C31U G49A | 0.06
55 | C31U G49U | 0.06
56 | C31G C32A | 0.02
57 | C31G C32U | 0.04
58 | C31G C32G | 0.1
59 | C31A U24C | 0.02
60 | C31A U24A | 0.02
61 | C31A U24G | 0.01
62 | C31A G45U | 0.02
63 | C31A G45C | 0.01
64 | C31A G45A | 0.02
65 | C31G G13A | 0.06
66 | C31G G13U | 0.04
67 | C31G G13C | 0.06
68 | C31U G44A | 0.29
69 | C31U G44U | 0.51
70 | C31U G44C | 0.62
71 | C31A G54U | 0.05
72 | C31A G54C | 0.04

Row | Variant | self-cleavage
73 | C31A G54A | 0.04
74 | C31A G51C | 0.02
75 | C31A G51A | 0.04
76 | C31A G51U | 0.04
77 | C32A G50A | 0.05
78 | C32A G50C | 0.07
79 | C32A G50U | 0.08
80 | C31G G22A | 0.11
81 | C31G G22C | 0.04
82 | C31G G22U | 0.05
83 | C31A G50A | 0.04
84 | C31A G50U | 0.04
85 | C31A G50C | 0.04
86 | C31G U24A | 0.04
87 | C31G U24C | 0.03
88 | C31G U24G | 0.02
89 | C32A U37C | 0.13
90 | C32A U37A | 0.14
91 | C32A U37G | 0.18
92 | C32A G53A | 0.08
93 | C32A G53C | 0.02
94 | C32A G53U | 0.05
95 | C31A G35A | 0.05
96 | C31A G35U | 0.05

Row | Variant | self-cleavage
97 | C31A G35C | 0.03
98 | C32A U12A | 0.07
99 | C32A U12G | 0.06
100 | C32A U12C | 0.04
101 | C32A G23U | 0.48
102 | C32A G23C | 0.03
103 | C32A G23A | 0.17
104 | C32G G23A | 0.27
105 | C32G G23U | 0.29
106 | C32G G23C | 0.08
107 | C31U G42C | 0.07
108 | C31U G42A | 0.09
109 | C31U G42U | 0.03
110 | C31A G48C | 0.02
111 | C31A G48U | 0.01
112 | C31A G48A | 0.02
113 | C31G G44A | 0.08
114 | C31G G44U | 0.05
115 | C31G G44C | 0.07
116 | C31G | 0.11
117 | C31U | 0.97
118 | C32G G35U | 0.08
119 | C32G G35A | 0.09
120 | C32G G35C | 0.07

Row | Variant | self-cleavage
121 | C31A G47U | 0.02
122 | C31A G47C | 0.02
123 | C31A G47A | 0.02
124 | C31G G23U | 0.03
125 | C31G G23A | 0.06
126 | C31G G23C | 0.11
127 | C31G G47U | 0.04
128 | C31G G47C | 0.03
129 | C31G G47A | 0.04
130 | C31G G45U | 0.03
131 | C31G G45C | 0.03
132 | C31G G45A | 0.04
133 | C32A G51C | 0.03
134 | C32A G51A | 0.07
135 | C32A G51U | 0.04
136 | C31U U37C | 0.94
137 | C31U U37G | 1
138 | C31U U37A | 0.84
139 | C31G G30U | 0.04
140 | C31G G30A | 0.04
141 | C31G G30C | 0.03
142 | C31U U43C | 0.08
143 | C31U U43A | 0.17
144 | C31U U43G | 0.1

Row | Variant | self-cleavage
145 | C31U U12A | 0.28
146 | C31U U12C | 0.11
147 | C31U U12G | 0.19
148 | C32G G45A | 0.05
149 | C32G G45C | 0.03
150 | C31U U18A | 0.9
151 | C31U U18G | 0.82
152 | C31U U18C | 0.87
153 | C31U G19A | 0.14
154 | C31U G19C | 0.06
155 | C31U G19U | 0.05
156 | C32A U43G | 0.05
157 | C32A U43C | 0.06
158 | C32A U43A | 0.07
159 | C32G G13U | 0.01
160 | C32G G13A | 0.04
161 | C32G G13C | 0.02
162 | C31A G53U | 0.03
163 | C31A G53C | 0.01
164 | C31A G53A | 0.04
165 | C32G G30A | 0.03
166 | C32G G30U | 0.02
167 | C32G G30C | 0.02
